Assay results as given in ChEMBL document CHEMBL4680101, “Discovery and Optimization of Allosteric Inhibitors of Mutant Isocitrate Dehydrogenase 1 (R132H IDH1) Displaying Activity in Human Acute Myeloid Leukemia Cells” (J Med Chem, 2016).
Active and inactive are the calls of the source. The calls are words filed in the database; no cut-off is given here.

Experiments:
[1] = target: Isocitrate dehydrogenase [NADP] cytoplasmic (Homo sapiens, UniProt O75874, R132C); assay: Inhibition of IDH1 R132C mutant (unknown origin) using alpha-ketoglutarate and NADPH incubated for 30 mins by fluorescence based assay
How it was run: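 IDH1 R132C (100 nM) in 20 mM Tris pH 7.5, 10 mM MgCl2, 150 mM NaCl, 0.03% BSA with 0.5 mM α-ketoglutarate and 50 µM NADPH. Reaction 30 min at 26 °C. NADPH consumption read via diaphorase/resazurin coupling, resorufin fluorescence Ex544/Em590.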

[2] = target: 11-beta-hydroxysteroid dehydrogenase 1 (Homo sapiens, UniProt P28845); assay: Inhibition of active recombinant human N-terminal His-tagged 11-betaHSD1 expressed in Escherichia coli using cortisone, NADPH and glucose-6-phosphate incubated for 2 hrs by glucose-6-phosphate dehydrogenase based coupled HTRF immuno-competitive assay
How it was run: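 Coupled HTRF immuno-competitive assay: 11β-HSD1 (1.5 µg/ml) in 100 mM potassium phosphate pH 7.6 with 160 nM cortisone, 1 mM EDTA, 1 mM glucose-6-phosphate and 12.5 µg/ml G6PD, started with 0.1 mM NADPH. Reaction 30 min at 37 °C, stopped with glycyrrhetinic acid in cortisol-d2, then anti-cortisol cryptate for 2 h at room temperature. TR-FRET read-out.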

[3] = target: T1, Isocitrate dehydrogenase [NADP] cytoplasmic (Homo sapiens, UniProt O75874, R132H); assay: Allosteric inhibition of IDH1 R132H mutant (unknown origin) expressed in HEK293T cells assessed as reduction in 2-HG production incubated for 48 hrs by LC-MS/MS analysis; format: cell-based
How it was run: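 HEK293T cells reverse-transfected with pcDNA3.1 IDH1 R132H (Lipofectamine 2000), 6 h at 37 °C in 1% FBS plating medium, then assay medium. Compound added in DMSO (0.15% final), 48 h at 37 °C. Medium 2-HG quantified by HILIC LC-MS/MS with D3-2-HG internal standard, normalised to Hoechst nuclear count. Mean of two biological replicates.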
Target sequence in this assay (O75874 2-414 R132H limits assumed): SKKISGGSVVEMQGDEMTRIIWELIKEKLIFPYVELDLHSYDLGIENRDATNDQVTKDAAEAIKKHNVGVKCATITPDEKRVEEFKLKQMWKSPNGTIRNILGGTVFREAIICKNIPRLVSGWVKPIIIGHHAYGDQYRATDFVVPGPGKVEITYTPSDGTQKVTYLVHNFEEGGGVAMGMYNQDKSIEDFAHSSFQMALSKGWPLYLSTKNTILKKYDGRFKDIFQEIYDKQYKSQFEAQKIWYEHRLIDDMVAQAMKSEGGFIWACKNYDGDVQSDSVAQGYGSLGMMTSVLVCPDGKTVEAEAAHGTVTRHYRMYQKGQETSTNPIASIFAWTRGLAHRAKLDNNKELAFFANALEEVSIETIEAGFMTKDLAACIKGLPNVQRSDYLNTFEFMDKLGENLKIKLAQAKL

HeLa = assay: Cytotoxicity in human HeLa cells; format: cell-based
[4] = tested on: Isocitrate dehydrogenase [NADP] cytoplasmic (Homo sapiens), O75874 [R132H]; assay: (§1) Allosteric inhibition of Myc-tagged IDH1 R132H mutant (unknown origin) expressed in human THP-1 cells assessed as inhibition of 2-HG production incubated for 5 days in presence of doxycycline by LC-MS/MS analysis; format: cell-based; conditions: filed as negative allosteric modulator, time 5.0 day
How it was run: (§2)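 THP1 cells carrying doxycycline-inducible Myc-tagged IDH1 R132H (lentiviral, blasticidin-selected) cultured 5 days with doxycycline and compound. 2-HG measured by HILIC LC-MS/MS after solid-phase extraction, D3-2-HG internal standard, against a medium-spiked standard curve. Mean of two biological replicates.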

[5] = target: T1, Isocitrate dehydrogenase [NADP] cytoplasmic; assay: as §1; format: cell-based; how it was run: as §2
Target sequence in this assay (O75874 whole entry R132H): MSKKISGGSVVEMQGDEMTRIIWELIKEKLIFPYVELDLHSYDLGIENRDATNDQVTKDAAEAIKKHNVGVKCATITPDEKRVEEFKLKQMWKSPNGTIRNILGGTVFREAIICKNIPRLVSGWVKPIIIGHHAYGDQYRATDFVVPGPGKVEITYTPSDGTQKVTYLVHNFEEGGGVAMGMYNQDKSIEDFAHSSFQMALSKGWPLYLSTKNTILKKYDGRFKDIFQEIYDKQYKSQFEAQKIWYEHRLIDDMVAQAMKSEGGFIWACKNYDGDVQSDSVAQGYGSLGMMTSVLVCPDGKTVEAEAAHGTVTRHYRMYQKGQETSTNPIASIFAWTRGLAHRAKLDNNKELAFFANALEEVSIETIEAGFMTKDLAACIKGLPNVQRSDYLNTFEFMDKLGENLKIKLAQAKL

[6] = tested on: Isocitrate dehydrogenase [NADP] cytoplasmic (Homo sapiens), O75874 [R132H]; assay: Allosteric inhibition of Myc-tagged IDH1 R132H mutant (unknown origin) expressed in human THP-1 cells assessed as inhibition of 2-HG production at >=10 uM incubated for 5 days in presence of doxycycline by LC-MS/MS analysis; format: cell-based; conditions: filed as negative allosteric modulator, dose microM >=10, time 5.0 day; how it was run: as §2
THP-1 = assay: Effect on cell proliferation in human THP-1 cells; format: ADME, cell-based
[7] = Effect on cell differentiation in human THP-1 cells; format: ADME, cell-based
Leukemic blast cell [8] = assay: Induction of myeloid differentiation in human primary AML blast cells from patient with IDH1 R132H mutation assessed as up-regulation of CD11b at 1 times to 8 times IC50 incubated for 14 days by flow cytometry; format: functional, tissue-based; conditions: time 14.0 day
How it was run: (§3)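 Primary AML cells (≥80% blasts), 2 x 10^4 per condition in methylcellulose with cytokines (IL-3, IL-6, IL-11, FLT3L, SCF, TPO, G-CSF, EPO). Compound at 1x, 4x, 8x cellular IC50 or DMSO (1:1000), 14 days at 37 °C. Recovered cells stained for CD11b, CD15 and CD117, ≥30 min at 4 °C, read by flow cytometry.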

Leukemic blast cell [9] = assay: Induction of myeloid differentiation in human primary AML blast cells from patient with IDH1 R132H mutation assessed as up-regulation of CD15 at 1 times to 8 times IC50 incubated for 14 days by flow cytometry; format: functional, tissue-based; conditions: time 14.0 day; how it was run: as §3
Leukemic blast cell [10] = assay: Induction of myeloid differentiation in human primary AML blast cells from patient with IDH1 R132H mutation assessed as down-regulation of CD117 at 1 times to 8 times IC50 incubated for 14 days by flow cytometry; format: functional, tissue-based; conditions: time 14.0 day; how it was run: as §3
Leukemic blast cell [11] = assay: Induction of myeloid differentiation in human primary AML blast cells from patient with IDH1 R132H mutation assessed as induction of mature cellular morphology at 1 times to 8 times IC50 incubated for 14 days by cytospin based analysis; format: functional, tissue-based; conditions: time 14.0 day
How it was run: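 Primary IDH1 R132H AML cells in cytokine-supplemented methylcellulose with compound or DMSO vehicle for 14 days. Cells recovered by dilution in PBS and centrifugation, then examined on cytospin preparations for morphology.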

Leukemic blast cell [12] = assay: Induction of myeloid differentiation in human primary AML blast cells from patient with IDH1 R132H mutation assessed as increase in clonogenic activity at 1 times to 8 times IC50 incubated for 14 days by cytospin based analysis; format: functional, tissue-based; conditions: time 14.0 day
How it was run: (§4)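 Primary AML cells (≥80% blasts) seeded at 2 x 10^4 per condition in cytokine-supplemented methylcellulose with compound or DMSO vehicle (1:1000), 37 °C, 5% CO2. Colonies scored and counted after 14 days, expressed relative to vehicle control. Three independent experiments, mean ± standard error.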

Leukemic blast cell [13] = assay: Induction of myeloid differentiation in human primary AML blast cells from patient with wild type IDH1 assessed as increase in clonogenic activity at 1 times to 8 times IC50 incubated for 14 days by cytospin based analysis; format: functional, tissue-based; conditions: time 14.0 day; how it was run: as §4
Leukemic blast cell [14] = assay: Induction of myeloid differentiation in human primary AML blast cells from patient with wild type IDH1 assessed as up-regulation of CD11b at 1 times to 8 times IC50 incubated for 14 days by flow cytometry; format: functional, tissue-based; conditions: time 14.0 day; how it was run: as §3
Leukemic blast cell [15] = assay: Induction of myeloid differentiation in human primary AML blast cells from patient with wild type IDH1 assessed as up-regulation of CD15 at 1 times to 8 times IC50 incubated for 14 days by flow cytometry; format: functional, tissue-based; conditions: time 14.0 day; how it was run: as §3
Leukemic blast cell [16] = assay: Induction of myeloid differentiation in human primary AML blast cells from patient with wild type IDH1 assessed as down-regulation of CD117 at 1 times to 8 times IC50 incubated for 14 days by flow cytometry; format: functional, tissue-based; conditions: time 14.0 day; how it was run: as §3
[17] = target: Isocitrate dehydrogenase [NADP] cytoplasmic (Homo sapiens, UniProt O75874); assay: Inhibition of wild type IDH1 (unknown origin) using isocitrate and NADP incubated for 30 mins by fluorescence based assay
[18] = target: T2, Isocitrate dehydrogenase [NADP], mitochondrial (Homo sapiens, UniProt P48735); assay: Inhibition of wild type IDH2 (unknown origin) using isocitrate and NADP incubated for 60 mins by fluorescence based assay
T2 sequence (P48735 whole entry): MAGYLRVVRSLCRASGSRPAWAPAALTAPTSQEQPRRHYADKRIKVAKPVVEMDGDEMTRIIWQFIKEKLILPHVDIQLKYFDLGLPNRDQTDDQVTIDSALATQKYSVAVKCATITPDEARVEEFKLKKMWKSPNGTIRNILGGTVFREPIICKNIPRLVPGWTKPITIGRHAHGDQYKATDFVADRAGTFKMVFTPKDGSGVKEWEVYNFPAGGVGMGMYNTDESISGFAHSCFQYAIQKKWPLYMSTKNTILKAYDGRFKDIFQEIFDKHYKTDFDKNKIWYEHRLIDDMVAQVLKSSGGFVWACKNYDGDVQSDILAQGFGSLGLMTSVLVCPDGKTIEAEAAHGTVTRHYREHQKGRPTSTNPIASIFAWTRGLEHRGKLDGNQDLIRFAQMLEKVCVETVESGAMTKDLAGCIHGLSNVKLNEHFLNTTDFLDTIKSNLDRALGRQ

[19] = target: Glucose-6-phosphate 1-dehydrogenase (Homo sapiens, UniProt P11413); assay: Inhibition of wild type G6PD (unknown origin) using glucose-6-phosphate and NADP incubated for 30 mins by fluorescence based assay
[20] = target: T1, Isocitrate dehydrogenase [NADP] cytoplasmic; assay: Inhibition of IDH1 R132H mutant (unknown origin) using alpha-ketoglutarate and NADPH incubated for 60 mins by fluorescence based assay
Target sequence in this assay (O75874 2-414 R132H limits assumed): as the sequence (O75874 2-414 R132H limits assumed) above

Chain of Isocitrate dehydrogenase [NADP] cytoplasmic (Homo sapiens), O75874 [R132H] (O75874 whole entry R132H): as the sequence (O75874 whole entry R132H) above
Chain of Isocitrate dehydrogenase [NADP] cytoplasmic (Homo sapiens, UniProt O75874, R132C) (O75874 2-414 R132C limits assumed): as the sequence (O75874 2-414 R132H limits assumed) above, with H131C counted along it
Chain of Glucose-6-phosphate 1-dehydrogenase (P11413 whole entry): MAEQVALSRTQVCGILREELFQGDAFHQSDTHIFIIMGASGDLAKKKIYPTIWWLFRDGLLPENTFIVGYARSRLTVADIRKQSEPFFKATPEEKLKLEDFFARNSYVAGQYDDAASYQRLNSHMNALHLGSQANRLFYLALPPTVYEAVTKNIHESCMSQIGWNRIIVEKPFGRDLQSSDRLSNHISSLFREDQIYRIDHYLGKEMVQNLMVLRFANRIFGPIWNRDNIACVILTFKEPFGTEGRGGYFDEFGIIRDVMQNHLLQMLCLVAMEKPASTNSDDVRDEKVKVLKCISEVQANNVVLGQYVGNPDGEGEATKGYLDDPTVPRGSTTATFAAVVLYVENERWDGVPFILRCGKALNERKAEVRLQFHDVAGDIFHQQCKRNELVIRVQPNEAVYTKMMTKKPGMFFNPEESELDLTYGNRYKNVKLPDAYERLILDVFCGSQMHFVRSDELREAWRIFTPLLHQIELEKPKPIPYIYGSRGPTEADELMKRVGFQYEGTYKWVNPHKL
Chain of Isocitrate dehydrogenase [NADP] cytoplasmic (Homo sapiens, UniProt O75874) (O75874 whole entry): as the sequence (O75874 whole entry R132H) above, with H132R counted along it
Chain of 11-beta-hydroxysteroid dehydrogenase 1 (P28845 whole entry): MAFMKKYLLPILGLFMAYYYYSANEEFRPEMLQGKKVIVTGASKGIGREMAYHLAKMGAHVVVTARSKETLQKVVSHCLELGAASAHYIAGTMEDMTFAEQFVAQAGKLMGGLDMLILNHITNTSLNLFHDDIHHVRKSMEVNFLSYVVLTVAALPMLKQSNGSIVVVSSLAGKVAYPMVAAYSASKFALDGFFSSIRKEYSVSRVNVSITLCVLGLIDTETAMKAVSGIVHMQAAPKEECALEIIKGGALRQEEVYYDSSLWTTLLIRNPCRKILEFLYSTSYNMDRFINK

CC(C)CCOc1nc(N2C[C@@H]3[C@H](C2)[C@H]3C(=O)O)ccc1C(=O)NC1C2CC3CC1CC(O)(C3)C2 (some centres not stated)
IC50 [1]: 470 nM
IC50 [2]: 9 nM
IC50 [3]: 2300 nM
IC50 (HeLa): > 30000 nM
inhibition [4]: Dose-dependent effect
IC50 [5]: 1900 nM
inhibition [6]: 100%
Activity (THP-1): Non-Toxic
Activity [7]: Non-Toxic
Activity (Leukemic blast cell [8]): Active
Activity (Leukemic blast cell [9]): Active
Activity (Leukemic blast cell [10]): Active
Activity (Leukemic blast cell [11]): Active
Activity (Leukemic blast cell [12]): Active
Activity (Leukemic blast cell [13]): inactive
Activity (Leukemic blast cell [14]): inactive
Activity (Leukemic blast cell [15]): inactive
Activity (Leukemic blast cell [16]): inactive
IC50 [17]: > 50000 nM
IC50 [18]: > 50000 nM
IC50 [19]: > 50000 nM
IC50 [20]: 270 nM
